Assay results from ChEMBL document CHEMBL1147338, “Production of an anti-allergic triterpene bryonolic acid, by plant cell cultures” (J Nat Prod, 1993).
Active and inactive are the calls of the source. The rule behind the calls is not given here.

Tests used:
Mus musculus [1] = assay: Antiallergic activity in ip dosed ddY mouse assessed as inhibition of passive cutaneous anaphylaxis administered 15 mins before egg albumin challenge; assay type: functional; details: read-out: ID50 (the source's name)
How it was run: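 Passive cutaneous anaphylaxis: anti-egg-albumin antiserum injected into both ears 48 h before iv egg albumin plus Evans Blue. Intraperitoneal dosing 15 min before antigen; dye leakage per ear measured spectrophotometrically after 30 min. ID50 (mg/kg) given as dose giving 50% inhibition.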

Mus musculus [2] = assay: Antiallergic activity in po dosed ddY mouse assessed as inhibition of passive cutaneous anaphylaxis administered 30 mins before egg albumin challenge; assay type: functional; details: read-out: ID50 (the source's name)
How it was run: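 Passive cutaneous anaphylaxis in mice: ear sensitization with anti-egg-albumin antiserum 48 h before iv egg albumin with Evans Blue; oral dosing 30 min before antigen; ear dye leakage read spectrophotometrically 30 min after challenge.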

[3] = target: T1, Aldo-keto reductase family 1 member D1 (Rattus norvegicus) (UniProt P31210); assay: Inhibition of rat liver 3-ketosteroid 5-beta-reductase
T1 sequence (whole entry): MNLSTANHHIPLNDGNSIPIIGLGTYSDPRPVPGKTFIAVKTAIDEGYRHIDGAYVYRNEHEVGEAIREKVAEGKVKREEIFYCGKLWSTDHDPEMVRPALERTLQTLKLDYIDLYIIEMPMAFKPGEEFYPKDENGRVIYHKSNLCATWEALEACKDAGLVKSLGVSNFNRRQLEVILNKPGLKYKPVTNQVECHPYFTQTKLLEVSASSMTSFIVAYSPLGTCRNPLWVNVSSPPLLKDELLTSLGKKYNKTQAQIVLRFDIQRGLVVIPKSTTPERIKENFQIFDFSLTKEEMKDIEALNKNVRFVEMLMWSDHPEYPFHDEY

Mus musculus [4] = assay: Antiallergic activity in ddY mouse assessed as inhibition picryl chloride-induced contact dermatitis at 300 mg/kg, po administered 3 hrs after picryl chloride challenge measured after 24 hrs
Mus musculus [5] = assay: Acute toxicity in ddY mouse at 4 g/kg, po; assay type: organism-based; details: in vivo, 4000 mg/kg
How it was run: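 Mice dosed orally at 4 g/kg; lethality recorded as the read-out for acute toxicity.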

Mus musculus [6] = assay: Antiallergic activity in ddY mouse assessed as inhibition picryl chloride-induced contact dermatitis at 75 mg/kg, po administered 3 hrs after picryl chloride challenge measured after 24 hrs
Mus musculus [7] = assay: Antiallergic activity in ddY mouse assessed as inhibition sheep erythrocytes-induced arthus reaction at 300 mg/kg, po administered 30 mins before induction of arthus reaction; assay type: functional
How it was run: (§1)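 Male ddY mice (4-week-old, 16–18 g) sensitized by iv sheep erythrocytes 19 and 5 days before Arthus reaction, induced by sc sheep erythrocytes into right paw. Oral dosing 30 min before induction; edema scored as right minus left paw thickness, expressed as % inhibition of control.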

Mus musculus [8] = assay: Antiallergic activity in ddY mouse assessed as inhibition picryl chloride-induced contact dermatitis at 150 mg/kg, po administered 3 hrs after picryl chloride challenge measured after 24 hrs
Mus musculus [9] = assay: Antiallergic activity in ddY mouse assessed as inhibition sheep erythrocytes-induced arthus reaction at 600 mg/kg, po administered 30 mins before induction of arthus reaction; assay type: functional; how it was run: as §1
Mus musculus [10] = assay: Antiallergic activity in ddY mouse assessed as inhibition sheep erythrocytes-induced arthus reaction at 30 mg/kg, po administered 30 mins before induction of arthus reaction; assay type: functional; how it was run: as §1
Mus musculus [11] = assay: Antiallergic activity in ddY mouse assessed as inhibition picryl chloride-induced contact dermatitis at 30 mg/kg, po administered 3 hrs after picryl chloride challenge measured after 24 hrs

Compound: CC1(C)[C@@H](OC(=O)c2ccccc2C(=O)[O-])CC[C@]2(C)C3=C(CC[C@@H]12)[C@@]1(C)CC[C@@]2(C)CC[C@@](C)(COC(=O)c4ccccc4C(=O)[O-])C[C@H]2[C@]1(C)CC3.[K+].[K+]
- ED50 (Mus musculus [1]): 41.4 mg/kg
- ED50 (Mus musculus [2]): 92.5 mg/kg

Compound: CC1(C)[C@@H](O)CC[C@]2(C)[C@H]3C(=O)C=C4[C@@H]5C[C@@](C)(C(=O)O)CC[C@]5(C)CC[C@@]4(C)[C@]3(C)CC[C@@H]12
- Activity [3]: Active

Compound: CC1(C)[C@@H](O)CC[C@]2(C)C3=C(CC[C@@H]12)[C@@]1(C)CC[C@@]2(C)CC[C@@](C)(C(=O)O)C[C@H]2[C@]1(C)CC3 [BRYONOLIC ACID]
- ED50 (Mus musculus [1]): 376 mg/kg
- Activity [3]: inactive

Compound: CC1(C)[C@@H](OC(=O)CCC(=O)[O-])CC[C@]2(C)C3=C(CC[C@@H]12)[C@@]1(C)CC[C@@]2(C)CC[C@@](C)(C(=O)[O-])C[C@H]2[C@]1(C)CC3.[K+].[K+]
- inhibition in vivo at 300 mg/kg (Mus musculus [4]): 53%
- ED50 (Mus musculus [1]): 55.3 mg/kg
- Activity (Mus musculus [5]): Non-toxic
- ED50 (Mus musculus [2]): 63.7 mg/kg
- inhibition in vivo at 75 mg/kg (Mus musculus [6]): 34%
- inhibition in vivo at 300 mg/kg (Mus musculus [7]): 35.3%
- inhibition in vivo at 150 mg/kg (Mus musculus [8]): 40.7%
- inhibition in vivo at 600 mg/kg (Mus musculus [9]): 62.4%

Compound: CC1(C)[C@@H](O)CC[C@]2(C)C3=C(CC[C@@H]12)[C@@]1(C)CC[C@@]2(C)CC[C@@](C)(CO)C[C@H]2[C@]1(C)CC3
- ED50 (Mus musculus [1]): 315 mg/kg

Compound: C[C@]12C=CC(=O)C=C1CC[C@@H]1[C@@H]2[C@@H](O)C[C@@]2(C)[C@H]1CC[C@]2(O)C(=O)COC(=O)CCC(=O)O [PREDNISOLONE HEMISUCCINATE]
- inhibition in vivo at 30 mg/kg (Mus musculus [10]): 37.4%
- inhibition in vivo at 30 mg/kg (Mus musculus [11]): 41%

Compound: CC1(C)[C@@H](OC(=O)CCC(=O)[O-])CC[C@]2(C)C3=C(CC[C@@H]12)[C@@]1(C)CC[C@@]2(C)CC[C@@](C)(COC(=O)CCC(=O)[O-])C[C@H]2[C@]1(C)CC3.[K+].[K+]
- ED50 (Mus musculus [1]): 52.4 mg/kg

Compound: COc1ccc(/C=C/C(=O)Nc2ccccc2C(=O)O)cc1OC [TRANILAST]
- ED50 (Mus musculus [1]): 152 mg/kg

Compound: CC1(C)[C@@H](OC(=O)CCC(=O)[O-])CC[C@]2(C)C3=C(CC[C@@H]12)[C@@]1(C)CC[C@@]2(C)CC[C@@](C)(CO)C[C@H]2[C@]1(C)CC3.[K+]
- ED50 (Mus musculus [1]): 50.3 mg/kg

Compound: CC1(C)[C@@H](OC(=O)c2ccccc2C(=O)[O-])CC[C@]2(C)C3=C(CC[C@@H]12)[C@@]1(C)CC[C@@]2(C)CC[C@@](C)(C(=O)[O-])C[C@H]2[C@]1(C)CC3.[K+].[K+]
- ED50 (Mus musculus [1]): 34.2 mg/kg
- ED50 (Mus musculus [2]): 172 mg/kg

Compound: CC1(C)[C@@H](O)CC[C@]2(C)C3=C(CC[C@@H]12)[C@@]1(C)CC[C@@]2(C)CC[C@@](C)(COC(=O)CCC(=O)[O-])C[C@H]2[C@]1(C)CC3.[K+]
- ED50 (Mus musculus [1]): > 400 mg/kg

Compound: CC1(C)[C@@H](OC(=O)CCC(=O)[O-])CC[C@]2(C)C3=CC[C@@]4(C)[C@@H]5C[C@](C)(C(=O)[O-])CC[C@]5(C)CC[C@]4(C)C3=CC[C@@H]12.[K+].[K+]
- ED50 (Mus musculus [1]): 92.4 mg/kg
